In brackets after ≈: the same amount, converted by molar mass.
Columns and labels:
Candida albicans [1] = assay: Antifungal activity against itraconazole and fluconazole resistant Candida albicans ATCC MYA-1237 after 48 hrs by broth dilution method; assay type: functional; conditions: Candida albicans, ATCC MYA-1237, 48 h
Summary of the method: (§1)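 CLSI M27-A3 broth microdilution with minor modifications. Overnight YPD culture grown at 35 °C, 200 rpm, adjusted to OD600 0.12, diluted in RPMI 1640 buffered to pH 7.0 with 0.165 M MOPS to a final 1–2 × 10^3 CFU/mL. Test compounds at 0.015–31.3 µg/mL, 48 h at 35 °C, DMSO <1.25%. […] Triplicate.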

Aspergillus flavus = assay: Antifungal activity against Aspergillus flavus ATCC MYA-3631 after 48 hrs by broth dilution method; assay type: functional; conditions: ATCC MYA-3631, 48 h
Candida albicans [2] = assay: Antifungal activity against itraconazole and fluconazole resistant Candida albicans ATCC MYA-1003 after 48 hrs by broth dilution method; assay type: functional; conditions: Candida albicans, ATCC MYA-1003, 48 h; summary of the method: as §1
Candida albicans [3] = assay: Antifungal activity against itraconazole and fluconazole susceptible Candida albicans ATCC MYA-2876 after 48 hrs by broth dilution method; assay type: functional; conditions: Candida albicans, ATCC MYA-2876, 48 h
Candida parapsilosis = assay: Antifungal activity against Candida parapsilosis ATCC 22019 after 48 hrs by broth dilution method; assay type: functional; conditions: Lodderomyces parapsilosis, ATCC 22019, 48 h
Pichia kudriavzevii = assay: Antifungal activity against Candida krusei ATCC 6258 after 48 hrs by broth dilution method; assay type: functional; conditions: Pichia kudriavzevii, ATCC 6258, 48 h
Summary of the method: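 Yeasts tested per CLSI M27-A3 with minor changes. An overnight YPD culture (35 °C, 200 rpm) was adjusted to OD600 0.12 and diluted in MOPS-buffered RPMI 1640 (pH 7.0) to a final 1–2 × 10^3 CFU/mL. Compounds 0.015–31.3 µg/mL, DMSO <1.25%.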

Aspergillus nidulans = assay: Antifungal activity against Aspergillus nidulans ATCC 38163 after 48 hrs by broth dilution method; assay type: functional; conditions: Aspergillus nidulans, ATCC 38163, 48 h
Summary of the method: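 A. nidulans run per CLSI M38-A2. PDA spores were filtered through glass wool and counted by hemocytometer. Test range 0.03–31.3 µg/mL in MOPS-buffered RPMI 1640 (pH 7.0), final 5 × 10^5 CFU/mL.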

Nakaseomyces glabratus = assay: Antifungal activity against Candida glabrata ATCC 2001 after 48 hrs by broth dilution method; assay type: functional, CBS 138; conditions: Nakaseomyces glabratus, CBS 138, 48 h
Candida albicans [4] = assay: Antifungal activity against Candida albicans ATCC 64124 after 48 hrs by broth dilution method; assay type: functional; conditions: Candida albicans, ATCC 64124, 48 h; summary of the method: as §1
Aspergillus terreus = assay: Antifungal activity against Aspergillus terreus ATCC MYA-3633 after 48 hrs by broth dilution method; assay type: functional; conditions: Aspergillus terreus, ATCC MYA-3633, 48 h
Summary of the method: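 Molds tested per CLSI M38-A2. Spores were harvested from sporulating PDA cultures by filtering through glass wool and counted on a hemocytometer. Serial dilutions (0.03–31.3 µg/mL) were made in RPMI 1640 buffered to pH 7.0 with 0.165 M MOPS, final inoculum 5 × 10^5 CFU/mL.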

Candida albicans [5] = assay: Antifungal activity against Candida albicans ATCC 10231 after 48 hrs by broth dilution method; assay type: functional; conditions: ATCC 10231, 48 h
Candida albicans [6] = assay: Antifungal activity against itraconazole and fluconazole resistant Candida albicans ATCC 90819 after 48 hrs by broth dilution method; assay type: functional; conditions: Candida albicans, ATCC 90819, 48 h; summary of the method: as §1
Candida albicans [7] = assay: Antifungal activity against itraconazole and fluconazole susceptible Candida albicans ATCC MYA-2310 after 48 hrs by broth dilution method; assay type: functional; conditions: Candida albicans, ATCC MYA-2310, 48 h

Compound	MIC (Candida albicans [1])	MIC (Aspergillus flavus)	MIC (Candida albicans [2])	MIC (Candida albicans [3])	MIC (Candida parapsilosis)	MIC (Pichia kudriavzevii)	MIC (Aspergillus nidulans)	MIC (Nakaseomyces glabratus)	MIC (Candida albicans [4])	MIC (Aspergillus terreus)	MIC (Candida albicans [5])	MIC (Candida albicans [6])	MIC (Candida albicans [7])
CN1CCN(CC(O)(Cn2cncn2)c2ccc(F)cc2F)CC1 (configuration not stated)	92.8 µM (≈ 31.3 µg/mL)	92.8 µM (≈ 31.3 µg/mL)	92.8 µM (≈ 31.3 µg/mL)	23.1 µM (≈ 7.79 µg/mL)	2.9 µM (≈ 0.978 µg/mL)	46.2 µM (≈ 15.6 µg/mL)	2.9 µM (≈ 0.978 µg/mL)	92.8 µM (≈ 31.3 µg/mL)	92.8 µM (≈ 31.3 µg/mL)	92.8 µM (≈ 31.3 µg/mL)	23.1 µM (≈ 7.79 µg/mL)	92.8 µM (≈ 31.3 µg/mL)	23.1 µM (≈ 7.79 µg/mL)
CCCCCN1CCN(CC(O)(Cn2cncn2)c2ccc(F)cc2F)CC1 (configuration not stated)	> 79.5 µM	> 79.5 µM	> 79.5 µM	> 79.5 µM	39.6 µM (≈ 15.6 µg/mL)	> 79.5 µM	> 79.5 µM	> 79.5 µM	> 79.5 µM	> 79.5 µM	> 79.5 µM	79.5 µM (≈ 31.3 µg/mL)	> 79.5 µM
OC(CN1CCOCC1)(Cn1cncn1)c1ccc(F)cc1F (configuration not stated)	> 96.5 µM	24 µM (≈ 7.78 µg/mL)	96.5 µM (≈ 31.3 µg/mL)	> 96.5 µM	> 96.5 µM	> 96.5 µM	6 µM (≈ 1.95 µg/mL)	96.5 µM (≈ 31.3 µg/mL)	> 96.5 µM	48.1 µM (≈ 15.6 µg/mL)	> 96.5 µM	12 to 96.5 µM (≈ 3.89 to 31.3 µg/mL)	24 to 96.5 µM (≈ 7.78 to 31.3 µg/mL)
OC(CNCCN1CCOCC1)(Cn1cncn1)c1ccc(F)cc1F (configuration not stated)	85.2 µM (≈ 31.3 µg/mL)	> 85.2 µM	> 85.2 µM	85.2 µM (≈ 31.3 µg/mL)	85.2 µM (≈ 31.3 µg/mL)	> 85.2 µM	> 85.2 µM	85.2 µM (≈ 31.3 µg/mL)	85.2 µM (≈ 31.3 µg/mL)	> 85.2 µM	85.2 µM (≈ 31.3 µg/mL)	> 85.2 µM	> 85.2 µM
CCCCCCCCCN1CCN(CC(O)(Cn2cncn2)c2ccc(F)cc2F)CC1 (configuration not stated)	35.2 µM (≈ 15.8 µg/mL)	1.1 µM (≈ 0.495 µg/mL)	35.2 µM (≈ 15.8 µg/mL)	8.8 µM (≈ 3.96 µg/mL)	0.55 µM (≈ 0.247 µg/mL)	2.2 µM (≈ 0.989 µg/mL)	2.2 µM (≈ 0.989 µg/mL)	8.8 µM (≈ 3.96 µg/mL)	17.6 µM (≈ 7.91 µg/mL)	4.4 µM (≈ 1.98 µg/mL)	2.2 µM (≈ 0.989 µg/mL)	17.6 µM (≈ 7.91 µg/mL)	35.2 µM (≈ 15.8 µg/mL)
CCCCCCCCCCCCCCN1CCN(CC(O)(Cn2cncn2)c2ccc(F)cc2F)CC1 (configuration not stated)	7.5 µM (≈ 3.9 µg/mL)	0.9 µM (≈ 0.468 µg/mL)	3.8 µM (≈ 1.97 µg/mL)	15 µM (≈ 7.8 µg/mL)	> 60.2 µM	1.9 µM (≈ 0.987 µg/mL)	3.8 µM (≈ 1.97 µg/mL)	> 60.2 µM	60.2 µM (≈ 31.3 µg/mL)	1.9 µM (≈ 0.987 µg/mL)	3.8 µM (≈ 1.97 µg/mL)	3.8 µM (≈ 1.97 µg/mL)	7.5 µM (≈ 3.9 µg/mL)
CCCCCN1CCNCC1	> 200 µM	> 200 µM	> 200 µM	> 200 µM	> 200 µM	> 200 µM	> 200 µM	> 200 µM	> 200 µM	> 200 µM	> 200 µM	> 200 µM	> 200 µM
Fc1ccc(C2(Cn3cncn3)CO2)c(F)c1 (configuration not stated)	> 132 µM	> 132 µM	> 132 µM	> 132 µM	> 132 µM	> 132 µM	> 132 µM	> 132 µM	> 132 µM	> 132 µM	> 132 µM	> 132 µM	> 132 µM
CCCCCCCCCCCN1CCNCC1	32.4 µM (≈ 7.79 µg/mL)	130 µM (≈ 31.2 µg/mL)	64.8 µM (≈ 15.6 µg/mL)	64.8 µM (≈ 15.6 µg/mL)	32.4 µM (≈ 7.79 µg/mL)	32.4 µM (≈ 7.79 µg/mL)	64.8 µM (≈ 15.6 µg/mL)	32.4 µM (≈ 7.79 µg/mL)	32.4 µM (≈ 7.79 µg/mL)	64.8 µM (≈ 15.6 µg/mL)	32.4 µM (≈ 7.79 µg/mL)	32.4 µM (≈ 7.79 µg/mL)	32.4 µM (≈ 7.79 µg/mL)
CCCCCCCCCN1CCNCC1	147 µM (≈ 31.3 µg/mL)	147 µM (≈ 31.3 µg/mL)	> 147 µM	> 147 µM	> 147 µM	147 µM (≈ 31.3 µg/mL)	> 147 µM	147 µM (≈ 31.3 µg/mL)	> 147 µM	> 147 µM	147 µM (≈ 31.3 µg/mL)	147 µM (≈ 31.3 µg/mL)	147 µM (≈ 31.3 µg/mL)
CCCCCCCCCCCN1CCN(CC(O)(Cn2cncn2)c2ccc(F)cc2F)CC1 (configuration not stated)	32.8 µM (≈ 15.7 µg/mL)	4.1 µM (≈ 1.96 µg/mL)	32.8 µM (≈ 15.7 µg/mL)	16.4 µM (≈ 7.83 µg/mL)	0.5 µM (≈ 0.239 µg/mL)	4.1 µM (≈ 1.96 µg/mL)	4.1 µM (≈ 1.96 µg/mL)	8.2 µM (≈ 3.92 µg/mL)	32.8 µM (≈ 15.7 µg/mL)	4.1 µM (≈ 1.96 µg/mL)	4.1 µM (≈ 1.96 µg/mL)	32.8 µM (≈ 15.7 µg/mL)	32.8 µM (≈ 15.7 µg/mL)
CCCCCCCCCCCCCCN1CCOCC1	> 110 µM	> 110 µM	> 110 µM	> 110 µM	> 110 µM	> 110 µM	> 110 µM	> 110 µM	> 110 µM	> 110 µM	> 110 µM	> 110 µM	> 110 µM
CCCCCCCCN1CCNCC1	> 158 µM	> 158 µM	> 158 µM	> 158 µM	> 158 µM	> 158 µM	> 158 µM	> 158 µM	> 158 µM	> 158 µM	> 158 µM	> 158 µM	> 158 µM
CCCCCCCCCCN1CCNCC1	68.9 µM (≈ 15.6 µg/mL)	138 µM (≈ 31.3 µg/mL)	68.9 µM (≈ 15.6 µg/mL)	68.9 µM (≈ 15.6 µg/mL)	68.9 µM (≈ 15.6 µg/mL)	34.5 µM (≈ 7.81 µg/mL)	68.9 µM (≈ 15.6 µg/mL)	34.5 µM (≈ 7.81 µg/mL)	68.9 µM (≈ 15.6 µg/mL)	68.9 µM (≈ 15.6 µg/mL)	68.9 µM (≈ 15.6 µg/mL)	68.9 µM (≈ 15.6 µg/mL)	68.9 µM (≈ 15.6 µg/mL)

Source: ChEMBL document CHEMBL4024783, “Alkylated Piperazines and Piperazine-Azole Hybrids as Antifungal Agents” (J Med Chem, 2018)
